Published values from different studies.
Each line is one published result; the experiments were not run side by side. pEC50, pIC50, pKi: −log10 of the molar value.
GHSR: Growth hormone secretagogue receptor type 1 (GHSR, Homo sapiens, UniProt Q92847)
ACE: Angiotensin-converting enzyme (ACE, Homo sapiens, UniProt P12821)
CA12: Carbonic anhydrase 12 (CA12, Homo sapiens, UniProt O43570)
DRD3: D(3) dopamine receptor (DRD3, Homo sapiens, UniProt P35462)

| Compound | target | test | endpoint | result |
| --- | --- | --- | --- | --- |
| CC[C@H](C)[C@H](NC(=O)[C@H](C)NC(=O)[C@H](C)NC(=O)[C@H](CCC(=O)O)NC(=O)[C@H](CCCNC(=N)N)NC(=O)[C@H](C)NC(=O)[C@H](CC(C)C)NC(=O)[C@H](CC(C)C)NC(=O)[C@H](CCCNC(=N)N)NC(=O)[C@H](CCCNC(=N)N)NC(=O)[C@H](CC(C)C)NC(=O)[C@H](Cc1c[nH]cn1)NC(=O)[C@H](CCC(=O)O)NC(=O)[C@@H]1CCCN1C(=O)[C@H](CO)NC(=O)[C@H](CC(C)C)NC(=O)[C@H](Cc1ccccc1)NC(=O)[C@H](Cc1ccc(O)cc1)NC(=O)[C@H](CO)NC(=O)CN)C(=O)N1CCC[C@H]1C(=O)N1CCC[C@H]1C(=O)N1CCC[C@H]1C(=O)N1CCC[C@H]1C(=O)N[C@H](C(=O)N[C@@H](CC(C)C)C(=O)N1CCC[C@H]1C(=O)N[C@@H](CC(C)C)C(=O)O)C(C)C | GHSR | calcium signal, antagonist, fluorescence | pIC50 | 5.96 |
| CC(C)C[C@H](NC(=O)[C@@H](NC(=O)[C@@H](NC(=O)[C@@H]1CCCN1C(=O)[C@@H](N)CCC(=O)O)C(C)C)[C@@H](C)O)C(=O)O | ACE | enzyme activity, inhibitor | pIC50 | ~3.36 |
| Cc1ccc(C(=O)Nc2ccc3c(c2)C=CCP(=O)(O)O3)cc1 | CA12 | enzyme activity, inhibitor, stopped-flow | pKi | 8.11 |
| N#C[Se]Cc1cc(=O)oc2cc(O)ccc12 | CA12 | enzyme activity, inhibitor, stopped-flow | pKi | 7.03 |
| COC(=O)c1ccc(NS(=O)(=O)c2c(C)[nH]c(C)c2C(=O)N2CCC(F)(F)C2)cc1Cl | DRD3 | β-arrestin recruitment, antagonist | pIC50 | 4.48 |
| CCCCC1CNC2CCc3ccc(OC)cc3C12 (racemic) | DRD3 | ligand displacement, radioligand | pKi | 5.30 |
| O=C(Nc1ccc2c(c1)C=CCP(=O)(O)O2)c1ccc2ccccc2c1 | CA12 | enzyme activity, inhibitor, stopped-flow | pKi | 7.57 |
| CC[C@H](C)[C@H](NC(=O)[C@H](C)NC(=O)[C@H](C)NC(=O)[C@H](CCC(=O)O)NC(=O)[C@H](CCCNC(=N)N)NC(=O)[C@H](C)NC(=O)[C@H](CC(C)C)NC(=O)[C@H](CC(C)C)NC(=O)[C@H](CCCNC(=N)N)NC(=O)[C@H](CCCNC(=N)N)NC(=O)[C@H](C)NC(=O)[C@H](Cc1c[nH]cn1)NC(=O)[C@H](CCC(=O)O)NC(=O)[C@@H]1CCCN1C(=O)[C@H](CO)NC(=O)[C@H](CC(C)C)NC(=O)[C@H](Cc1ccccc1)NC(=O)[C@H](Cc1c[nH]c2ccccc12)NC(=O)[C@H](CO)NC(=O)CN)C(=O)N1CCC[C@H]1C(=O)N1CCC[C@H]1C(=O)N1CCC[C@H]1C(=O)N1CCC[C@H]1C(=O)N[C@H](C(=O)N1CCC[C@H]1C(=O)N1CCC[C@H]1C(=O)N1CCC[C@H]1C(=O)O)C(C)C | GHSR | calcium signal, agonist, fluorescence | pEC50 | 6.72 |
| CCC(CNc1nc(-c2cn3ccnc3cc2C)nc2ccccc12)c1ccccc1 (centres unmarked) | Sodium-dependent dopamine transporter (SLC6A3, Homo sapiens, UniProt Q01959) | ligand displacement, radioligand | pIC50 | 5.34 |
| CC(C)C[C@H](NC(=O)[C@@H](N)C(C)C)C(=O)N[C@@H](CO)C(=O)N1CCC[C@H]1C(=O)N[C@@H](CCC(N)=O)C(=O)O | ACE | enzyme activity, inhibitor, absorbance | pIC50 | 3.98 |
| CC[C@H](C)[C@H](NC(=O)[C@H](C)NC(=O)[C@H](C)NC(=O)[C@H](CCC(=O)O)NC(=O)[C@H](CCCNC(=N)N)NC(=O)[C@H](CCC(=O)O)NC(=O)[C@H](CC(C)C)NC(=O)[C@H](CCSC)NC(=O)[C@H](CCCNC(=N)N)NC(=O)[C@H](CCCNC(=N)N)NC(=O)[C@H](CC(C)C)NC(=O)[C@H](Cc1c[nH]cn1)NC(=O)[C@H](CCC(=O)O)NC(=O)[C@@H]1CCCN1C(=O)[C@H](CO)NC(=O)[C@H](CC(C)C)NC(=O)[C@H](Cc1ccccc1)NC(=O)[C@H](Cc1ccc(O)cc1)NC(=O)[C@H](CO)NC(=O)CN)C(=O)N1CCC[C@H]1C(=O)N1CCC[C@H]1C(=O)N1CCC[C@H]1C(=O)N1CCC[C@H]1C(=O)N[C@H](C(=O)N1CCC[C@H]1C(=O)N1CCC[C@H]1C(=O)N[C@@H](CC(C)C)C(=O)O)C(C)C | GHSR | calcium signal, antagonist, fluorescence | pIC50 | 5.86 |
| Cc1[nH]c(C)c(S(=O)(=O)Nc2ccc(S(F)(F)(F)(F)F)cc2)c1C(=O)N1CCC(F)(F)C1 | DRD3 | β-arrestin recruitment, antagonist | pIC50 | 5.64 |
| O=C(Nc1ccccc1)Nc1ccc2c(c1)C=CCP(=O)(O)O2 | CA12 | enzyme activity, inhibitor, stopped-flow | pKi | < 5.00 |
| CC(C)C[C@H](NC(=O)CNC(=O)[C@H](CCCNC(=N)N)NC(=O)[C@H](Cc1c[nH]c2ccccc12)NC(=O)[C@H](Cc1ccccc1)NC(=O)[C@@H]1CCCN1C(=O)CN)C(=O)N[C@@H](CO)C(=O)N[C@@H](CCCNC(=N)N)C(=O)N[C@@H](CCCNC(=N)N)C(=O)N1CCC[C@H]1C(=O)N[C@@H](CC(C)C)C(=O)N[C@@H](CCCNC(=N)N)C(=O)O | GHSR | calcium signal, antagonist, fluorescence | pIC50 | 5.47 |
| O=C(Nc1ccc2c(c1)C=CCP(=O)(O)O2)c1cccs1 | CA12 | enzyme activity, inhibitor, stopped-flow | pKi | 7.13 |
| CC(C)C[C@H](NC(=O)[C@H](CCC(=O)O)NC(=O)[C@H](C)NC(=O)[C@@H](NC(=O)[C@H](Cc1ccccc1)NC(=O)[C@H](CC(C)C)NC(=O)[C@H](CCCNC(=N)N)NC(=O)[C@H](C)NC(=O)[C@H](C)NC(=O)[C@H](CCCCN)NC(=O)[C@H](CCC(=O)O)NC(=O)[C@H](CO)NC(=O)[C@H](CC(C)C)NC(=O)[C@H](Cc1ccc(O)cc1)NC(=O)[C@H](CCC(=O)O)NC(=O)[C@H](CC(=O)O)NC(=O)[C@H](CC(C)C)NC(=O)[C@H](CC(C)C)NC(=O)[C@H](CCC(=O)O)NC(=O)[C@@H](NC(=O)[C@H](Cc1ccccc1)NC(=O)[C@H](CCC(=O)O)NC(=O)[C@H](CCC(=O)O)NC(=O)[C@H](CCC(=O)O)NC(=O)[C@H](C)NC(=O)[C@@H](N)CO)[C@@H](C)O)C(C)C)C(=O)N[C@@H](CCCCN)C(=O)N[C@@H](CCCCN)C(=O)O | Glucagon-like peptide 1 receptor (GLP1R, Homo sapiens, UniProt P43220) | calcium signal, antagonist, fluorescence | pIC50 | 4.80 |
| O=C(Nc1cccc(C(F)(F)F)c1)Nc1ccc2c(c1)C=CCP(=O)(O)O2 | CA12 | enzyme activity, inhibitor, stopped-flow | pKi | < 5.00 |
| CC(C)C[C@H](NC(=O)[C@@H](NC(=O)[C@@H](NC(=O)[C@@H]1CCCN1C(=O)[C@@H](N)CCC(=O)O)C(C)C)[C@@H](C)O)C(=O)N[C@H](C(=O)O)[C@@H](C)O | ACE | enzyme activity, inhibitor | pIC50 | ~3.06 |
| O=C(Nc1cccc(F)c1)Nc1ccc2c(c1)C=CCP(=O)(O)O2 | CA12 | enzyme activity, inhibitor, stopped-flow | pKi | < 5.00 |
| Cc1[nH]c(C)c(S(=O)(=O)Nc2ccc(S(=O)(=O)F)c(Cl)c2)c1C(=O)N1CCC(F)(F)C1 | DRD3 | β-arrestin recruitment, antagonist | pIC50 | 6.03 |
